Assay results as given in PMC4471785 (Cancer Science, 2015).

Tests used:
LAT1 = LAT1 (Homo sapiens, UniProt Q01650); test: Inhibition of DOX or Asp-DOX uptake into S2-LAT1 cells by amino acids; assay type: cell-based; conditions: 100 μmol/L amino acid, 2 min; for Inhibition of the uptake of Asp-DOX by amino acids: 20 μmol/L Asp-DOX; for Inhibition of the uptake of DOX by amino acids: 20 μmol/L DOX
Method in brief: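 S2-LAT1 cells incubated 2 min with 20 μmol/L test compound, with or without 100 μmol/L Leu, Met, Phe, Asp, Glu or Gly. Uptake stopped by three cold DPBS washes. Internalised drug extracted with methanol and quantified by HPLC.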

[1] = test system: H1299 (human non-small cell lung carcinoma cell line); test: MTT cytotoxicity, H1299; assay type: cell-based; conditions: 48 h
Method in brief: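 Cells maintained in DMEM or RPMI-1640 with 10% FBS, penicillin and streptomycin at 37°C, 5% CO2. Seeded at 2000–4000 cells/well and grown 48 h, then exposed to test compound at 10, 20 or 50 μg/mL for 48 h. MTT (5 mg/mL stock, 20 μL per 100 μL) added for 2 h; absorbance read at 492 nm. Six repeats; inhibition rate computed from mean values.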

HepG2 (LAT1-positive) = test: Cellular uptake in vitro, HepG2; assay type: cell-based, human; conditions: 2 h
Method in brief: (§1)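 HepG2 or H1299 cells seeded at 1.5 × 10^5/well and grown 48 h. Then exposed to test compound at 0, 10, 20 or 50 μg/mL in serum-free medium for 2 h at 37°C, 5% CO2. Rinsed three times with cold DPBS and imaged by fluorescence (excitation 475 nm, 580 nm). Cells then extracted with methanol and sonicated 10 min; supernatant quantified by HPLC/MS.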

[2] = test system: MDR1-overexpressing MDCK cells; test: Bidirectional transport assay; assay type: in vitro ADME; conditions: 50 μg/mL
Method in brief: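 MDCK-MDR1 cells grown in high-glucose DMEM with 10% FBS. Seeded at 2 × 10^5 cells per 1.12 cm2 on polycarbonate Transwell inserts (0.4-μm pores) and used after about 7 days. TEER checked first. After 20 min equilibration in HBSS with 25 mM HEPES, 50 μg/mL test compound was added to the apical or basolateral donor side at 37°C with 60 rpm shaking. Receiver sampled at 60 min for HPLC-fluorescence. PDR = Papp(B–A)/Papp(A–B); n = 3.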

H1299 tumors [3] = test: Biodistribution in H1299 tumor-bearing mice; assay type: in vivo; conditions: H1299 models; DOX versus Asp-DOX; 5 mg/kg i.v.; 1 h
H1299 (LAT1-negative) = test: Cellular uptake in vitro, H1299; assay type: cell-based, human; conditions: 2 h
Method in brief: as §1

HepG2 tumors = test: Biodistribution in HepG2 tumor-bearing mice; assay type: in vivo; conditions: HepG2 models; DOX-treated versus Asp-DOX-treated mice; 5 mg/kg i.v.; 1 h
Method in brief: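 Male nude mice ([…], 4 weeks, 18–22 g) implanted s.c. above the right femoral joint with 1.0 × 107 HepG2, HCT116 or H1299 cells in 0.1 mL PBS, 3–5 per line. On day 20, with tumours about 100 mm3, 5 mg/kg given i.v. Killed 1 h later; tissues frozen in liquid nitrogen. Homogenates extracted twice with methanol (1-naphthol internal standard) for HPLC/MS; reported as % injected dose/g tissue.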

[4] = Pharmacokinetics in healthy mice; assay type: in vivo
Method in brief: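 Healthy mice dosed 5 mg/kg via tail vein. Retrobulbar blood taken at 0, 2, 5, 10, 15, 30 min, 1, 2 and 4 h, mixed with 0.5 mM EDTA-PBS and spun at 1750 g for 15 min. Supernatant extracted with methanol, dried under nitrogen, reconstituted in mobile phase and analysed by HPLC. AUC0−t by non-compartmental i.v. bolus model.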

H1299 tumors [5] = test: Therapy study, H1299 tumor model; assay type: in vivo, mice; conditions: 5 mg/kg i.v. twice a week
Method in brief: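 Nude mice bearing s.c. HepG2 or H1299 xenografts, set up as in the biodistribution model, split into three groups once tumours reached 100 mm3. Groups given saline, doxorubicin or test compound at 5 mg/kg i.v. twice a week. Tumours measured twice weekly; volume = length × width²/2; volumes compared after 21 days of treatment.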

Sequence of LAT1 (Q01650 whole entry): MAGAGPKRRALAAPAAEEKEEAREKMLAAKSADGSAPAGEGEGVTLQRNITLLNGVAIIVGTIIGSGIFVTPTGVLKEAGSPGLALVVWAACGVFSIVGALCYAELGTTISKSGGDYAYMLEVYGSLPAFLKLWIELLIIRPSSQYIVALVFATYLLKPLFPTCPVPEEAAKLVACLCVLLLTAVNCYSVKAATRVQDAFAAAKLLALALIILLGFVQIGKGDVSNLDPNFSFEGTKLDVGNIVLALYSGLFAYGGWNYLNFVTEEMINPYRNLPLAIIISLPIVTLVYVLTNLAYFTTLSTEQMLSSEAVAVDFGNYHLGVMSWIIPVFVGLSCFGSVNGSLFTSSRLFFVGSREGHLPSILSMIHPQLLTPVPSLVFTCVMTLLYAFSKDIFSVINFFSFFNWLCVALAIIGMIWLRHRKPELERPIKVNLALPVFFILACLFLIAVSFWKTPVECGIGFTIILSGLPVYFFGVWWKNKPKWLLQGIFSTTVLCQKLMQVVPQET
Sequence of LAT1 (P08195 102-630 partner): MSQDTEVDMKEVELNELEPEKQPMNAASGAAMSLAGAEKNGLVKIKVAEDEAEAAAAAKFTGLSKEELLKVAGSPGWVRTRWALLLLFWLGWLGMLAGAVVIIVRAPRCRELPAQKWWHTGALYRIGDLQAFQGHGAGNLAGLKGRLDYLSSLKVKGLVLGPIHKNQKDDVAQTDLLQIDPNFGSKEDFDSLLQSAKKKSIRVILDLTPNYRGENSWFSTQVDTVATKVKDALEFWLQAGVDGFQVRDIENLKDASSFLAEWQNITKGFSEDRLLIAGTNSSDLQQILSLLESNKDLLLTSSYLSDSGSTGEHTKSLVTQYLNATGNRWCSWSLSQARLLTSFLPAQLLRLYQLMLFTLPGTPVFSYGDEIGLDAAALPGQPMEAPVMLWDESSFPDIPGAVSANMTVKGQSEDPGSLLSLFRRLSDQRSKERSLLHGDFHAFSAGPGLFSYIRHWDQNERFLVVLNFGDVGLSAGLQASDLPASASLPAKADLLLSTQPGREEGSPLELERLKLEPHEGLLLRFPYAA

SMILES: C[C@H](N)C(=O)O [Ala]
- Inhibition of the uptake of Asp-DOX by amino acids (LAT1): no inhibition
- Inhibition of the uptake of DOX by amino acids (LAT1): neither 100 μmol/L Leu, Met, or Phe, nor 100 μmol/L Ala, Glu, or Gly inhibited

SMILES: COc1cccc2c1C(=O)c1c(O)c3c(c(O)c1C2=O)C[C@@](O)(C(=O)CO)C[C@@H]3O[C@H]1C[C@H](N)[C@H](O)[C@H](C)O1 [DOX, doxorubicin]
- IC50 [1]: 36.51 μg/ml μg/mL
- Uptake (HepG2 (LAT1-positive); dose 10 μg/mL): 0.21 ± 0.030 µg/mL
- Uptake (HepG2 (LAT1-positive); dose 20 μg/mL): 0.44 ± 0.032 µg/mL
- Uptake (HepG2 (LAT1-positive); dose 50 μg/mL): 0.70 ± 0.079 µg/mL
- PDR (efflux rate, Papp(B–A):Papp(A–B)) [2]: 13.01 ± 1.425
- Papp A–B ([2]; apical to basolateral, 60 min): 0.53 ± 0.093 10^−6 cm/s
- Papp B–A ([2]; basolateral to apical, 60 min): 6.63 ± 0.328 10^−6 cm/s
- Drug levels in tissues (H1299 tumors [3]): higher than that of Asp-DOX in all tissues
- Uptake (H1299 (LAT1-negative); dose 10 μg/mL): 0.20 ± 0.059 µg/mL
- Uptake (H1299 (LAT1-negative); dose 20 μg/mL): 0.33 ± 0.019 µg/mL
- Uptake (H1299 (LAT1-negative); dose 50 μg/mL): 0.69 ± 0.055 µg/mL
- Drug levels in heart, liver, and lung (HepG2 tumors): significantly higher
- t1/2 ([4]; 5 mg/kg i.v. (tail vein), blood): 15.12 min
- AUC0−t ([4]; 5 mg/kg i.v., 0-4 h): 158.894 µg·min/mL
- Antitumor effect (H1299 tumors [5]): stronger than that of Asp-DOX and saline

SMILES: N[C@@H](CCC(=O)O)C(=O)O [Glu]
- Inhibition of the uptake of Asp-DOX by amino acids (LAT1): no inhibition
- Inhibition of the uptake of DOX by amino acids (LAT1): neither 100 μmol/L Leu, Met, or Phe, nor 100 μmol/L Ala, Glu, or Gly inhibited

SMILES: NCC(=O)O [Gly]
- Inhibition of the uptake of Asp-DOX by amino acids (LAT1): no inhibition
- Inhibition of the uptake of DOX by amino acids (LAT1): neither 100 μmol/L Leu, Met, or Phe, nor 100 μmol/L Ala, Glu, or Gly inhibited

SMILES: CC(C)C[C@H](N)C(=O)O [Leu, leucine]
- Inhibition of the uptake of Asp-DOX by amino acids (LAT1): strongly inhibited
- Inhibition of the uptake of DOX by amino acids (LAT1): neither 100 μmol/L Leu, Met, or Phe, nor 100 μmol/L Ala, Glu, or Gly inhibited

SMILES: CSCC[C@H](N)C(=O)O [Met, methionine]
- Inhibition of the uptake of Asp-DOX by amino acids (LAT1): strongly inhibited
- Inhibition of the uptake of DOX by amino acids (LAT1): neither 100 μmol/L Leu, Met, or Phe, nor 100 μmol/L Ala, Glu, or Gly inhibited

SMILES: N[C@@H](Cc1ccccc1)C(=O)O [Phe, phenylalanine]
- Inhibition of the uptake of Asp-DOX by amino acids (LAT1): strongly inhibited
- Inhibition of the uptake of DOX by amino acids (LAT1): neither 100 μmol/L Leu, Met, or Phe, nor 100 μmol/L Ala, Glu, or Gly inhibited
